PTEN del growth: PTEN-deleted cell growth suppression | HCT116 PTEN-null viability, CellTiter-Glo, 60 h; active compounds read low | viability, % at 10 µM | 1.2% of 140,000 active | AID 827;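 active = viability at or below a set limit, 4 SD under the median of all tested compounds, cut at about 3.7% in these data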;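 also: PTEN knockout HCT116 line with beta catenin targeted HCT116 as companion control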
HUVEC inhibit: inhibitors of human endothelial cell proliferation | AID 648 | HUVEC proliferation, CellTiter-Glo luminescence, 72 h; active compounds read low | 1.1% of 86,000 active | viability, % at 10 µM (by protocol);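 active = viability at or below 30%; inactive = viability above 30%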;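 also: 100% = median luminescence of DMSO-only cell control wells on each plate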
H69AR inhibit: blocks growth of human H69AR lung tumor cells | H69AR lung tumor viability, ATP luminescence, 72 h; active compounds read low | viability, % at 10 µM | 6% of 85,000 active | AID 598;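 active = viability at or below 40%; inactive = viability above 40%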;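 also: multidrug resistant small cell line overexpressing MRP-1 efflux transporter; 100% = mean luminescence of untreated control wells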
HCT116 bCat-KO: beta-catenin-lacking colon tumor cell growth suppression. HCT116 beta-catenin knockout viability, CellTiter-Glo, 60 h; active compounds read low. AID 818. 1.5% of 140,000 active. viability, % at 10 µM;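 active = viability at or under a set limit, the compound median less 4 SD, cut at about 6% in these data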;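 also: 0% = Hyamine 1622 control at 20 µM and 100% = untreated cell control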
Lung fibro prol: blocks proliferation of human lung fibroblasts; LL 47 human lung fibroblast viability, ATP luminescence; active compounds read low; 1.1% of 85,000 active; viability, % at 10 µM; AID 719;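 active = viability at or below 50% in the single dose screen; inactive = viability above 50%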;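 also: compound exposure lasted 72 h before the ATP readout; 100% = median luminescence of untreated cell-only wells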
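Test system: LL 47 human lung fibroblasts; Quantity: 1,150 cells/well; Buffer or medium: IMEM plus 15% FBS; Dosing: tenfold compound dosing solution, DMSO at 0.1%; Timing: overnight cell rest, 72 h compound treatment at 37 °C; Detection: ATP-based CellTiter-Glo luminescent readout; Read-out basis: viability percentage against median untreated-cell control; Controls: cell-only wells, no compound.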
* marks the source's active call; other numbers are inactive results; . = not tested or not shown. Many of the other results were omitted from the sample, so hits are more common in it than they were.

SMILES	PTEN del growth	HUVEC inhibit	H69AR inhibit	HCT116 bCat-KO	Lung fibro prol
CS(=O)(=O)c1ccc2nc(NC(=O)c3ccco3)sc2c1	87	.	.	95	.
CC1(C)N=C(SCC(=O)Nc2ccc(Cl)cc2)C(c2ccccc2)=N1	72	84	50	65	94
Brc1ccccc1-c1nnc(COc2cccc3cccnc23)o1	68	108	32*	58	100
Cc1ccc(C)c(C(C)NC(=O)C2C3CCC(O3)C2C(=O)O)c1 (centres undefined)	93	29*	23*	89	105
O=C(Cn1cncn1)c1ccc(F)cc1F	102	.	.	105	.
Cc1ccc2c(c1)nnn2C1CCN(S(=O)(=O)c2ccc(C(=O)N(C)C3CCCCC3)cc2)CC1	49	75	32*	38	103
Cc1nc(-c2cccc(NS(=O)(=O)c3cccc4ccccc34)c2)cs1	100	94	101	102	99
CC(=O)N/C(=C/c1ccc2c(c1)OCO2)C(=O)NCCO	91	.	.	91	.
COC(=O)c1sccc1NS(=O)(=O)c1ccc(OC)cc1	33	70	15*	34	84
CC1=C(C(=O)OCc2ccc3c(c2)OCO3)C(c2ccc(Cl)cc2)NC(=O)N1 (centres undefined)	14	27*	29*	14	53
CCOc1ccc(C(C(=O)NC2CCCCC2)N(C(=O)Cc2cccs2)c2ccc(-n3cnnn3)c(OC)c2)cc1 (centres undefined)	3.3*	.	.	6	.
Cc1nn(-c2ccccc2)c(=S)c2ccccc12	93	.	.	95	.
COc1ccc(C2NC(=O)NC(C)=C2C(C)=O)cc1 (centres undefined)	97	99	97	92	102
COC(=O)c1cc(OC)c(OC)cc1NC(=S)N1CCN(c2ccccc2)CC1	77	.	.	85	.
CC(C)CC(C(=O)O)N1C(=O)C2C3CC(C2C1=O)C1C(c2ccccc2)c2sc(=O)[nH]c2SC31 (centres undefined)	98	.	.	91	.
CCOC(=O)COc1ccc2nsnc2c1	101	93	102	98	.
COc1ccccc1NCC(O)Cn1c2ccccc2c2ccccc21 (centres undefined)	11	61	17*	24	86
CN(C)S(=O)(=O)c1ccc(S(=O)(=O)N(Cc2ccco2)Cc2ccccc2Cl)cc1	80	94	40*	76	80
O=C(Nc1ccc2nn(-c3ccccc3)nc2c1)c1ccc2c(c1)OCCO2	53	49	58	55	.
CCC1(C)Cc2c(sc3c2c2ncnn2c2nnc(SCC(=O)NCc4ccco4)n32)CO1 (centres undefined)	68	78	37*	67	96
CN(C)c1ccc(-c2nnn(CC(=O)N3c4ccccc4CCc4ccccc43)n2)cc1	87	94	39*	79	99
COc1ccc(NC2=NC(=S)N(c3ccccc3C)C23CCCCC3)cc1	101	.	.	95	.
COc1ccc(CSC(=N)N)cc1[N+](=O)[O-]	16	71	81	14	89
O=C(Nc1nc(-c2cccs2)cs1)c1ccc(Cl)s1	50	43	3.6*	51	98
Oc1ccc(N=Nc2cccc(C(F)(F)F)c2)cc1C=Nc1ccc(N2CCOCC2)cc1	4	.	.	4.1*	.
SMILES	PTEN del growth	HUVEC inhibit	H69AR inhibit	HCT116 bCat-KO	Lung fibro prol
CCOc1ccc(C(=O)N2CCSC2=S)cc1	101	76	98	104	96
CCCCCCC1NC(C(=O)O)CS1 (centres undefined)	102	.	.	92	.
COCCNC(=O)c1onc(CSc2ccc(C(C)C)cc2)c1C(=O)O	108	.	.	98	.
CCc1cc(-c2[nH]ncc2-c2ccc3c(c2)OCO3)c(O)cc1O	45	9.7*	79	48	71
CCN1C(=O)/C(=C/N(C(C)=O)c2ccccc2)N(c2ccccc2)C1=S	31	80	16*	34	68
CCOc1ccc(S(=O)(=O)N(C)c2ccc(OCC(=O)Nc3nc(-c4cc(OC)ccc4OC)cs3)cc2)cc1	90	.	.	97	.
COC(=O)c1ccc(CSc2nnc(Nc3ccc(C)cc3)s2)o1	92	.	.	98	.
COc1ccccc1N1CCN(C(=O)c2ccc(Br)s2)CC1	85	3.9*	56	83	96
CC1CCCC(NC(=O)C2CCN(S(=O)(=O)N3CCCCCC3)CC2)C1C (centres undefined)	89	.	.	80	.
CC12CCC(C(=O)Nc3ccccc3)(C(Br)C1=O)C2(C)C (centres undefined)	97	.	.	97	.
CC(Oc1ccc(Cl)cc1Cl)c1nc(-c2ccc(NC(=O)c3ccncc3)cc2)no1 (centres undefined)	15	50	25*	12	82
CCC(C)(C)n1nnnc1C(c1ccc(O)c(OC)c1)N1CCN(c2nc3ccccc3s2)CC1 (centres undefined)	83	93	14*	66	94
COc1ccc(C(=O)/C=C2/c3ccccc3CC(C)(C)N2C)cc1OC	92	.	.	77	.
COC(=O)C1=C(CN2CCc3ccccc32)NC(=O)NC1c1cc(C)ccc1C (centres undefined)	41	85	34*	58	89
CCOC(=O)C1=C(CN2CCCCC2)NC(=O)NC1c1cc(C)ccc1C (centres undefined)	92	109	74	89	103
COc1cc2nc(SCc3ccc(Cl)cc3Cl)n(Cc3cccs3)c(=N)c2cc1OC	59	.	.	59	.
COc1ccc(OCC(=O)Nc2cccc(C(=O)Nc3ccccc3C(=O)O)c2)cc1	95	.	.	92	.
Cc1sc(NC(=O)c2ccc(Cl)s2)c(C(N)=O)c1C	92	60	11*	104	88
CCCN(CCC)C(=O)CSc1nc2ccccc2c(=O)n1C1CCCC1	66	103	31*	69	91
COc1ccc(Cl)cc1C(=O)NCCN(C)C	101	94	93	100	99
O=C(Nc1ccccc1)N(CCc1ccncc1)C1CCCCC1	.	88	92	.	99
CCOc1cc(/C=N/N=C(/N)c2nonc2N)cc(Br)c1OCc1ccc(Cl)cc1	108	22*	18*	100	29*
Cc1ccc(S(=O)(=O)/C(=C/Cl)NC(=O)c2ccccc2)cc1	9	.	.	6.0*	.
COC(=O)c1c(NC(=O)CN2CCN(c3ccccc3OC)CC2)c2cc(C)ccc2n1C	95	66	29*	88	87
COc1cccc(NC(=O)c2nnn(CCc3ccccc3)c2N)c1	56	59	32*	59	86
O=C(Cc1ccc(Cl)cc1)Oc1cccc2cccnc12	3.0*	.	.	4.2*	.
COc1ccc(C)cc1C(=O)CCC(=O)Nc1ccccc1N1CCOCC1	1.2*	110	81	1.2*	91
Cc1ccc(NC(=O)c2cc(NC(=O)c3ccco3)ccc2N2CCOCC2)cc1	61	89	42	71	107
O=C(c1ccc(S(=O)(=O)c2cccc(Cl)c2)c([N+](=O)[O-])c1)N1CCN(Cc2ccccc2)CC1	24	.	.	16	.
COc1ccc(C2CC(c3ccc(Cl)c(Cl)c3)Nc3nc(N)nn32)cc1 (centres undefined)	77	84	34*	74	94

High-throughput results: PubChem BioAssay, SRMLSC
